In brackets after ≈: the same amount, converted by molar mass. A value given as a limit tells only on which side of the number the result lay.

In general, MIC refers to the smallest concentration in the dilution series that meets the test's criterion for growth inhibition. As a reminder, the CC50 is the concentration that lowers cell viability or growth by half.

Data set [1] has as its system Mycobacterium tuberculosis. Put plainly: Antimycobacterial activity against Mycobacterium tuberculosis H37Rv ATCC 27294 by MABA method. The data set is classed as functional. In a few lines: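 M. tuberculosis H37Rv (ATCC 27294), susceptible to all five first-line drugs, in modified Microplate Alamar Blue Assay. Two-fold serial dilutions were made in Middlebrook 7H9-OADC, 100–0.78 µg/mL, with 1:50 bacterial suspension (~6×10⁶ CFU/mL, McFarland 1). Incubation 37 °C, 5% CO₂, 5–7 days, then Alamar Blue plus 10% Tween-80, 24 h. MIC = first blue well, confirmed microscopically. Ethambutol was the reference; triplicate independent experiments.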
For orientation: Alamar Blue is a resazurin reagent that responds to reducing activity.

Data set [2] in a line: Cytotoxicity against african green monkey Vero cells after 48 hrs by MTT assay. The data set is classed as cell-based. The following applies: chlorocebus sabaeus. The essentials:
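Vero cells grown in RPMI-1640 with 10% FBS, penicillin and streptomycin, 37 °C, 5% CO₂. Exposed to compound 500–0.5 µg/mL for 48 h, then MTT (4 mg/mL in PBS) for 3 h. Formazan dissolved in DMSO, absorbance read at 575 nm. CC50 = concentration inhibiting 50% viability by linear regression; rounded mean of three experiments.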

Data set [3] can be described thus: Selectivity index, ratio of CC50 for african green monkey Vero cells to MIC for Mycobacterium tuberculosis H37Rv ATCC 27294. The format is functional. In a few lines:
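SI calculated as CC50 (Vero, MTT, 48 h) divided by MIC against H37Rv (MABA).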

In data set [1], `Cc1cc(O)c2c(c1)[C@H]([C@@H](C)CCC1OC1(C)C)CC[C@H]2C` (mixture of isomers) came in with an MIC of 103 µM. This compound returned a CC50 at 48 h in data set [2] of 661 µM. In addition, in data set [3], the “Selectivity Index” value worked out at 6.4.

In turn, `CC(C)=CCC[C@H](C)[C@@H]1CC[C@@H](C)c2c(OCc3ccc(Cl)cc3)cc(C)cc21` registered an MIC in data set [1] greater than 200 µM. In data set [1], `C/C(=C\CC[C@H](C)[C@@H]1CC[C@@H](C)c2c(O)cc(C)cc21)CO` displayed an MIC of 25.8 µM (≈ 7.8 µg/mL). The midpoint of cytotoxicity in data set [2], the CC50 at 48 h, lay at 132 µM. The “Selectivity Index” value in data set [3] was 5.1. The compound `CC(C)=CCC[C@H](C)[C@@H]1CC[C@@H](C)c2c(OCCCCCCOc3cc(C)cc4c3[C@H](C)CC[C@H]4[C@@H](C)CCC=C(C)C)cc(C)cc21` showed an MIC in data set [1] of 190 µM (≈ 124 µg/mL). On the same count and under the same terms, then `CC(C)=CCC[C@H](C)[C@@H]1CC[C@@H](C)c2c(OCCCCBr)cc(C)cc21`, with greater than 200 µM. Turning to `Cc1cc(O)c2c(c1)[C@H]([C@@H](C)CCC(N)C(C)(C)O)CC[C@H]2C` (stereo partly specified), the MIC in data set [1] turned out to be 98 µM (≈ 31.3 µg/mL). In data set [2], this compound showed a CC50 at 48 h of 158 µM. In addition, in data set [3], the “Selectivity Index” value is 1.6.

Compound `CC(C)=CCC[C@H](C)[C@@H]1CC[C@@H](C)c2c(OC(=O)c3ccco3)cc(C)cc21` gave an MIC in data set [1] greater than 200 µM. In data set [1], `CCCCCC(=O)Oc1cc(C)cc2c1[C@H](C)CC[C@H]2[C@@H](C)CCC=C(C)C` [LEUBETHANYL HEXANOATE] had an MIC greater than 200 µM. Take `CC(C)=CCC[C@H](C)[C@@H]1CC[C@@H](C)c2c(OCCCCCCBr)cc(C)cc21`: in data set [1], the MIC was greater than 200 µM. `CCCCCCOc1cc(C)cc2c1[C@H](C)CC[C@H]2[C@@H](C)CCC=C(C)C` gave an MIC in data set [1] greater than 200 µM. As for `CC[C@@H](CO)NCCN[C@@H](CC)CO` [ETHAMBUTOL], the lowest concentration to inhibit growth in data set [1] (MIC) was 7.5 µM (≈ 1.53 µg/mL). The same compound came in with a CC50 at 48 h in data set [2] greater than 500 µM. Moreover, the “Selectivity Index” value in data set [3] is greater than 67. The corresponding values for `Cc1cc(O)c2c(c1)[C@H]([C@@H](C)CCCC(C)C)CC[C@H]2C` are 30.3 µM (≈ 8.74 µg/mL), 192 µM and 6.3. `CC(C)=CCC[C@H](C)[C@@H]1CC[C@@H](C)c2c(OC(=O)c3ccc([N+](=O)[O-])cc3)cc(C)cc21` yielded an MIC in data set [1] greater than 200 µM. Take `C/C(C=O)=C\CC[C@H](C)[C@@H]1CC[C@@H](C)c2c(O)cc(C)cc21`: the MIC in data set [1] was 25.8 µM (≈ 7.75 µg/mL). Further, the CC50 at 48 h in data set [2] amounted to 116 µM. Further, the “Selectivity Index” value in data set [3] was 4.5.

Turning to `CC(C)=CCC[C@H](C)[C@@H]1CC[C@@H](C)c2c(OC(=O)c3ccccc3)cc(C)cc21` [LEUBETHANYL BENZOATE], the MIC in data set [1] was greater than 200 µM.

The compound `CC(C)=CCC[C@H](C)[C@@H]1CC[C@@H](C)c2c(OCc3cc([N+](=O)[O-])cc([N+](=O)[O-])c3)cc(C)cc21` gave an MIC in data set [1] greater than 200 µM. On to `CC(C)=CCC[C@H](C)[C@@H]1CC[C@@H](C)c2c(O)cc(C)c(Cc3cc([N+](=O)[O-])cc([N+](=O)[O-])c3)c21`, for which the MIC in data set [1] came to 17.2 µM (≈ 8.03 µg/mL). Further, in data set [2], the CC50 at 48 h was greater than 770 µM. The “Selectivity Index” value in data set [3] is greater than 45. The compound `CC(C)=CCC[C@H](C)[C@@H]1CC[C@@H](C)c2c(OCc3ccc([N+](=O)[O-])cc3)cc(C)cc21` displayed an MIC in data set [1] greater than 200 µM.

Compound `Cc1cc(O)c2c(c1)[C@H]([C@@H](C)CCC(O)C(C)(C)N)CC[C@H]2C` (stereo partly specified) had an MIC in data set [1] of 98 µM (≈ 31.3 µg/mL). For the same compound, the CC50 at 48 h in data set [2] came to 141 µM. Moreover, in data set [3], the “Selectivity Index” value is on record as 1.4. In turn, `COc1cc(C)cc2c1[C@H](C)CC[C@H]2[C@@H](C)CCC=C(C)C` [LEUBETHANOL METHYL ETHER] came in with an MIC in data set [1] greater than 200 µM. On the same count and under the same terms, the same measure for `CCCCOc1cc(C)cc2c1[C@H](C)CC[C@H]2[C@@H](C)CCC=C(C)C`: greater than 200 µM; for `CC(C)=CCC[C@H](C)[C@@H]1CC[C@@H](C)c2c(OCCCCOc3cc(C)cc4c3[C@H](C)CC[C@H]4[C@@H](C)CCC=C(C)C)cc(C)cc21`: 200 µM (≈ 125 µg/mL). In the case of `Cc1cc(O)c2c(c1)[C@H]([C@@H](C)CCC(O)C(C)(C)N=[N+]=[N-])CC[C@H]2C` (stereo partly specified), the MIC in data set [1] was 181 µM (≈ 62.5 µg/mL). This compound came in with a CC50 at 48 h in data set [2] of 231 µM. Besides, the “Selectivity Index” value in data set [3] is given as 1.3. The like results for `Cc1cc(O)c2c(c1)[C@H]([C@@H](C)CCC(N=[N+]=[N-])C(C)(C)O)CC[C@H]2C` (stereo partly specified) were, in that order, 90 µM (≈ 31.1 µg/mL), 127 µM and 1.4.

`CC(=O)Oc1cc(C)cc2c1[C@H](C)CC[C@H]2[C@@H](C)CCC=C(C)C` [LEUBETHANYL ACETATE] displayed an MIC in data set [1] of 48.7 µM. The same compound came in with a CC50 at 48 h in data set [2] greater than 1100 µM. Further, the “Selectivity Index” value in data set [3] is greater than 22.6.

In data set [1], `Cc1cc(O)c2c(c1)[C@H]([C@@H](C)CCCC(C)(C)O)CC[C@H]2C` yielded an MIC of 200 µM (≈ 60.9 µg/mL). In the case of `CC(C)=CCC[C@H](C)[C@@H]1CC[C@@H](C)c2c(O)cc(C)cc21` [LEUBETHANOL], it took 25.1 µM (≈ 7.19 µg/mL) to inhibit growth in data set [1] (MIC). In data set [2], this compound came in with a CC50 at 48 h of 123 µM. Also, the “Selectivity Index” value in data set [3] is 4.9.

The values above are taken from ChEMBL document CHEMBL2046345, “Synthesis of Leubethanol derivatives and evaluation against Mycobacterium tuberculosis” (Bioorg Med Chem, 2012).
